ChEMBL document CHEMBL3734738, “A structure-activity relationship of non-peptide macrocyclic histone deacetylase inhibitors and their anti-proliferative and anti-inflammatory activities” (Bioorg Med Chem, 2015)
Calls of active or inactive are those of the source. No cut-off for these calls is given here.

How the values were obtained:
Histone deacetylase 1 [1] = target: T1, Histone deacetylase 1 (Homo sapiens, UniProt Q13547); test: Inhibition of recombinant HDAC1 (unknown origin) expressed in Escherichia coli BL21(DE3) after 60 mins using trichostatin A by label-free mass spectrometry-based SAMDI assay
T1 sequence (Q13547 whole entry): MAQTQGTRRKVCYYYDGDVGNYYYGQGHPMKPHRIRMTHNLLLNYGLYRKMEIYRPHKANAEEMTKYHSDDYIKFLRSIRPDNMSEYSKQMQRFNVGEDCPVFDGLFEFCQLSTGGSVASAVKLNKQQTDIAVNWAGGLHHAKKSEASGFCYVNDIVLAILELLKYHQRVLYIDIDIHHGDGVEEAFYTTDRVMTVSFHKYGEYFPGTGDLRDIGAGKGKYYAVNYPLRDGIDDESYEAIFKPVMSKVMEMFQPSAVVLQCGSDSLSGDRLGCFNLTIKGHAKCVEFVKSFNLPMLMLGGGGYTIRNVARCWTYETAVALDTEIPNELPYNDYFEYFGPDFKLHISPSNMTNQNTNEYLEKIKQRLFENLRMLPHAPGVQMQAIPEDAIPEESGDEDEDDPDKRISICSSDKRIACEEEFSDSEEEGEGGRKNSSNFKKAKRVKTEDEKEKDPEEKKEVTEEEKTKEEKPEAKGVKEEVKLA

[2] = target: T2, Protein deacetylase HDAC6 (Homo sapiens, UniProt Q9UBN7); test: Inhibition of recombinant HDAC6 (unknown origin) expressed in Escherichia coli BL21(DE3) after 60 mins using trichostatin A by label-free mass spectrometry-based SAMDI assay
T2 sequence (Q9UBN7 whole entry): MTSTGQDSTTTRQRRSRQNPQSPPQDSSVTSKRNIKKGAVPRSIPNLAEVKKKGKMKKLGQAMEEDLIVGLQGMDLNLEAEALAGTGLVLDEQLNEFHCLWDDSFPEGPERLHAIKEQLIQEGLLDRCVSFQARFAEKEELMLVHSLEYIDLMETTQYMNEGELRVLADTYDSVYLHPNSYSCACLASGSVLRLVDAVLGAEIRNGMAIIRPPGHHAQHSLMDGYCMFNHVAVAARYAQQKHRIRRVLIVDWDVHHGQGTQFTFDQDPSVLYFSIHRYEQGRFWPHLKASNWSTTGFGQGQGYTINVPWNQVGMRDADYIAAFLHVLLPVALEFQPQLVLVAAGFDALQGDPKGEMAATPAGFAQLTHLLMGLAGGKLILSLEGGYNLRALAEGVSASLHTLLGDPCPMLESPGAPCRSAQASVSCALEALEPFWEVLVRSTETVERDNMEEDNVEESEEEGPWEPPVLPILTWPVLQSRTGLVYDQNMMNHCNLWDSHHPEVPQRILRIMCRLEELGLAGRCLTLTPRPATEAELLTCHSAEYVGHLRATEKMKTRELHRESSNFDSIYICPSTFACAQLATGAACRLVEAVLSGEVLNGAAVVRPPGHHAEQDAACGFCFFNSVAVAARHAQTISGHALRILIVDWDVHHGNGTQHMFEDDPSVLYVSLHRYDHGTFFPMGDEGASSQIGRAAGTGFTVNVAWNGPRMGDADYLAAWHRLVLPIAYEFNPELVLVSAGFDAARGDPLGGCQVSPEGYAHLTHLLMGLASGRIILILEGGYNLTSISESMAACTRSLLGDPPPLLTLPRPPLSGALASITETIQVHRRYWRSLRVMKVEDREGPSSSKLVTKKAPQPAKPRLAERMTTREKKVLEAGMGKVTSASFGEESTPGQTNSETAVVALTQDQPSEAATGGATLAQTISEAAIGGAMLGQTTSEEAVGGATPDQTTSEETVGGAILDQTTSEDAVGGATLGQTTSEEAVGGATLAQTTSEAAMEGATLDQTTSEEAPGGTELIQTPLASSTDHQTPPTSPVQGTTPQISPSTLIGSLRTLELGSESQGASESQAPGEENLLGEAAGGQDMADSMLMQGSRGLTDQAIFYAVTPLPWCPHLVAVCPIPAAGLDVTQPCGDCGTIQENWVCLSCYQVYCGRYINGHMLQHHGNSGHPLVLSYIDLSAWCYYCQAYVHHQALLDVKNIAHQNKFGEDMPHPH

Histone deacetylase 8 = target: T3, Histone deacetylase 8 (Homo sapiens, UniProt Q9BY41); test: Inhibition of recombinant HDAC8 (unknown origin) expressed in Escherichia coli BL21(DE3) after 60 mins using trichostatin A by label-free mass spectrometry-based SAMDI assay
T3 sequence (Q9BY41 whole entry): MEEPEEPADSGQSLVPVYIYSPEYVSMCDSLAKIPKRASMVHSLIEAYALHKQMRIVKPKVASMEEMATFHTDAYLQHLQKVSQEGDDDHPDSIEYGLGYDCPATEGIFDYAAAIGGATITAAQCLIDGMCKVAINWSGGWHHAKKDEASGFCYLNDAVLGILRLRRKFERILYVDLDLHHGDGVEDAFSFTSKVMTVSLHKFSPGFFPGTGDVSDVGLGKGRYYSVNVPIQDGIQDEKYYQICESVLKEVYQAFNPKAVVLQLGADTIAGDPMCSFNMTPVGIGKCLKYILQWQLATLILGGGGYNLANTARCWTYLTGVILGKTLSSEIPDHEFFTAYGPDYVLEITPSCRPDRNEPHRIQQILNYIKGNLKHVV

A549 = test: Cytotoxicity against human A549 cells after 72 hrs by MTS assay; format: functional, cell-based
Method in brief: (§1)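 Cells kept in DMEM with 10% FBS and 1% penicillin-streptomycin, seeded in 96-well plates for 24 h, then exposed to a range of drug concentrations for 72 h at 0.1% DMSO; viability read by MTS assay per manufacturer's protocol.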

MCF7 = test: Cytotoxicity against human MCF7 cells after 72 hrs by MTS assay; format: functional, cell-based; method in brief: as §1
[3] = Inhibition of NTHi-induced NF-kappaB activation in human BEAS-2B cells treated 1 hr before NTHi stimulation measured after 5 hrs by luciferase assay; format: cell-based
Homo sapiens = species on record: Homo sapiens; conditions: at 1 µM
BEAS-2B [4] = test: Antiinflammatory activity in human BEAS2B cells assessed as inhibition of NTHi-induced TNFalpha mRNA expression at 1 uM treated 2 hrs before NTHi stimulation measured after 1.5 hrs by Q-PCR analysis; format: functional, cell-based
Method in brief: (§2)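 BEAS-2B cells pretreated 2 h with inhibitor at 1 μM, then stimulated 1.5 h with NTHi; PBS-treated cells as unstimulated control. Total RNA isolated with TRIzol, reverse transcribed, and TNF-α, IL-1α, IL-1β mRNA quantified by SYBR Green real-time PCR with 500 nM primers, reactions in triplicate; mean of n=3, representative of three independent experiments.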

BEAS-2B [5] = test: Antiinflammatory activity in human BEAS2B cells assessed as inhibition of NTHi-induced IL-1alpha mRNA expression at 1 uM treated 2 hrs before NTHi stimulation measured after 1.5 hrs by Q-PCR analysis; format: functional, cell-based; method in brief: as §2
BEAS-2B [6] = test: Antiinflammatory activity in human BEAS2B cells assessed as inhibition of NTHi-induced IL-1beta mRNA expression at 1 uM treated 2 hrs before NTHi stimulation measured after 1.5 hrs by Q-PCR analysis; format: functional, cell-based; method in brief: as §2
Vero = test: Cytotoxicity against African green monkey Vero cells after 72 hrs by MTS assay; format: cell-based; conditions: Chlorocebus sabaeus; method in brief: as §1
Histone deacetylase 1 [7] = target: T1, Histone deacetylase 1; test: Inhibition of recombinant HDAC1 (unknown origin) expressed in Escherichia coli BL21(DE3) at 10 uM after 60 mins using trichostatin A by label-free mass spectrometry-based SAMDI assay
[8] = Homo sapiens, A549, 72 h, read-out: IC50
[9] = Homo sapiens, MCF7, 72 h, read-out: IC50
[10] = Homo sapiens, BEAS-2B, read-out: IC50

| SMILES | IC50 (Histone deacetylase 1 [1]) [nM] | IC50 [2] [nM] | IC50 (Histone deacetylase 8) [nM] | IC50 (A549; a549) | IC50 (MCF7; mcf7) | IC50 [3] | Imax (Homo sapiens) [%] | IC50 (A549; [8]) [nM] | IC50 (MCF7; [9]) [nM] | IC50 [3, 10] [nM] | inhibition (BEAS-2B [4]) | inhibition (BEAS-2B [5]) | inhibition (BEAS-2B [6]) | IC50 (Vero) [nM] | inhibition (Histone deacetylase 1 [7]) [%] |
| --- | --- | --- | --- | --- | --- | --- | --- | --- | --- | --- | --- | --- | --- | --- | --- |
| CC[C@H]1OC(=O)[C@H](C)C(=O)[C@H](C)[C@@H](O[C@@H]2O[C@H](C)C[C@H](N(C)Cc3cccc(-c4cn(CCCCCC(=O)NO)nn4)c3)[C@H]2O)[C@@](C)(OC)C[C@@H](C)C2=NCCN3C(=O)O[C@@]1(C)[C@H]3[C@H]2C | 109 | 17.5 | 3230 | Not Active | Not Active | Not Active | 71 | – | – | – | – | – | – | – | – |
| CC[C@H]1OC(=O)[C@H](C)C(=O)[C@H](C)[C@@H](O[C@@H]2O[C@H](C)C[C@H](N(C)Cc3ccc(-c4cn(CCCCCCC(=O)NO)nn4)cc3)[C@H]2O)[C@@](C)(OC)C[C@@H](C)C2=NCCN3C(=O)O[C@@]1(C)[C@H]3[C@H]2C | 20.8 | 6.99 | 1500 | – | – | – | 35.3 | 2190 | 1980 | 47.2 | Active | Active | Active | – | – |
| CC[C@@H]1OC(=O)[C@@H](C)[C@H](O[C@H]2C[C@@](C)(OC)[C@@H](O)[C@H](C)O2)[C@H](C)[C@H](O[C@@H]2O[C@H](C)C[C@H](N(C)Cc3ccc(-c4cn(CCCCCCC(=O)NO)nn4)cc3)[C@H]2O)[C@@](C)(OC)C[C@H](C)C(=O)[C@@H](C)[C@@H](O)[C@@]1(C)O (stereo in doubt) | 207 | 6.67 | 713 | – | – | – | 35.9 | 2290 | 2860 | 243 | – | – | – | 4900 | – |
| CC[C@@H]1OC(=O)[C@@H](C)[C@H](O[C@H]2C[C@@](C)(OC)[C@@H](O)[C@H](C)O2)[C@@H](C)[C@H](O[C@H]2O[C@@H](C)C[C@@H](N(C)C)[C@@H]2O)[C@](C)(O)C[C@H](C)CN(Cc2ccc(-c3cn(CCCCCCC(=O)NO)nn3)cc2)[C@H](C)[C@H](O)[C@@]1(C)O | 16.1 | 4.72 | 1700 | – | – | – | 31.4 | 8280 | 6300 | 244 | Active | Active | Active | 6660 | – |
| CC[C@H]1OC(=O)[C@@H](C)[C@H](O[C@H]2C[C@@](C)(OC)[C@](O)(CN(C)C)[C@H](C)O2)[C@H](C)[C@H](O[C@H]2O[C@@H](C)C[C@@H](N(C)Cc3ccc(-c4cn(CCCCCCC(=O)NO)nn4)cc3)[C@@H]2O)[C@@](C)(O)C[C@H](C)CN(C)[C@@H](C)[C@H](O)[C@@]1(C)O | 79.5 | 18.9 | 749 | – | – | – | 43.4 | 6800 | – | 575 | – | – | – | 5730 | – |
| CC[C@@H]1OC(=O)[C@@H](C)[C@H](O[C@@H]2C[C@](C)(OC)[C@@](O)(CN(C)C)[C@@H](C)O2)[C@H](C)[C@H](O[C@@H]2O[C@H](C)C[C@H](N(C)Cc3ccc(-c4cn(CCCCCCC(=O)NO)nn4)cc3)[C@H]2O)[C@@](C)(OC)C[C@H](C)C(=O)[C@@H](C)[C@@H](O)[C@@]1(C)O | 33.3 | 31.4 | 2210 | – | – | – | 33.4 | 3580 | 1430 | 260 | – | – | – | 2080 | – |
| CC[C@@H]1OC(=O)[C@H](C)[C@@H](O[C@@H]2C[C@](C)(OC)[C@H](O)[C@@H](C)O2)[C@@H](C)[C@@H](O[C@@H]2O[C@H](C)C[C@H](N(C)Cc3cccc(-c4cn(CCCCCCC(=O)NO)nn4)c3)[C@H]2O)[C@](C)(O)C[C@@H](C)CN(C)[C@H](C)[C@@H](O)[C@]1(C)O | 101 | 41 | 1440 | – | – | – | 43.3 | 4090 | 2370 | 609 | – | – | – | 8350 | – |
| CC[C@H]1OC(=O)[C@@H](C)[C@H](O[C@H]2C[C@@](C)(OC)[C@@H](O)[C@H](C)O2)[C@H](C)[C@H](O[C@H]2O[C@@H](C)C[C@@H](N(C)Cc3ccc(-c4cn(CCCCCCC(=O)NO)nn4)cc3)[C@@H]2O)[C@@](C)(O)C[C@H](C)CN(C)[C@@H](C)[C@H](O)[C@@]1(C)O (stereo in doubt) | 68.6 | 7.29 | 314 | – | – | – | 41.4 | 2320 | 4080 | 280 | – | – | – | 5900 | – |
| CC[C@H]1OC(=O)[C@H](C)[C@@H](O[C@@H]2C[C@](C)(OC)[C@@](O)(CN(C)Cc3ccc(-c4cn(CCCC(=O)NO)nn4)cc3)[C@@H](C)O2)[C@@H](C)[C@@H](O[C@H]2O[C@@H](C)C[C@@H](N(C)C)[C@@H]2O)[C@](C)(OC)C[C@@H](C)C(=O)[C@H](C)[C@H](O)[C@]1(C)O | > 10000 | 361 | 2530 | – | – | – | – | – | – | – | – | – | – | – | 27 |
| CC[C@@H]1OC(=O)[C@@H](C)[C@H](O[C@H]2C[C@@](C)(OC)[C@](O)(CN(C)Cc3ccc(-c4cn(CCCCCCC(=O)NO)nn4)cc3)[C@H](C)O2)[C@H](C)[C@H](O[C@@H]2O[C@H](C)C[C@H](N(C)C)[C@H]2O)[C@@](C)(OC)C[C@H](C)C(=O)[C@@H](C)[C@@H](O)[C@@]1(C)O | 23.9 | 2.85 | 1840 | – | – | – | 35.6 | 990 | 690 | 197 | Active | Active | Active | 1550 | – |
| CC[C@H]1OC(=O)[C@H](C)[C@@H](O[C@@H]2C[C@](C)(OC)[C@H](O)[C@@H](C)O2)[C@@H](C)[C@@H](O[C@H]2O[C@@H](C)C[C@@H](N(C)Cc3ccc(-c4cn(CCCCCC(=O)NO)nn4)cc3)[C@@H]2O)[C@](C)(OC)C[C@@H](C)C(=O)[C@H](C)[C@H](O)[C@]1(C)O (stereo in doubt) | 533 | 3.61 | 1180 | – | – | – | 45.1 | – | – | 785 | – | – | – | – | – |
